# Results of several laboratories.
# Protocols differ between the studies behind these lines.
# ABL1 phosphorylated: Tyrosine-protein kinase ABL1, phosphorylated (ABL1, Homo sapiens, UniProt P00519)
target,read-out,action,method,concentration,endpoint,result,Structure (SMILES)
"Tyrosine-protein kinase ABL1, phosphorylated (ABL1, Homo sapiens, UniProt P00519, F317L)",binding,,competition with immobilised ligand,0.5 µM,remaining binding,97%,CCCCC(=O)Nc1ccc(-c2ccc3ncn(CCC)c(=O)c3c2)cn1
"Tyrosine-protein kinase ABL1, phosphorylated (ABL1, Homo sapiens, UniProt P00519, M351T)",enzyme activity,inhibitor,,1 µM,inhibition,0%,C=CC(=O)N1CCC([C@@H]2CCNc3c(C(N)=O)c(-c4ccc(Oc5ccccc5)cc4)nn32)CC1
"Tyrosine-protein kinase ABL1, non-phosphorylated (ABL1, Homo sapiens, UniProt P00519)",binding,,competition with immobilised ligand,1 µM,remaining binding,56%,C[C@H]1CC[C@H](n2c3cnccc3c3cnc(Nc4ccc5c(n4)CCN(C(=O)CO)C5)nc32)CC1
"Tyrosine-protein kinase ABL1 (ABL1, Homo sapiens, UniProt P00519, T315I)",cell-free assay,,,1 µM,remaining signal,103%,COc1ccc2oc(-c3ccc4nc(N)oc4c3)c/c(=N\c3ccccc3NC(=O)CCN)c2c1
"Tyrosine-protein kinase ABL1, phosphorylated (ABL1, Homo sapiens, UniProt P00519, Y253F)",enzyme activity,inhibitor,,1 µM,inhibition,22%,CC#CC(=O)N1CCC[C@H]1c1nc(-c2ccc(C(=O)Nc3ccccn3)cc2)c2c(N)nccn12
ABL1 phosphorylated,binding,,competition with immobilised ligand,1 µM,remaining binding,30%,CN1CCN(C(=O)c2ccc(NC(=O)Nc3ccc(N(C)c4ccnc(Nc5ccc(CS(C)(=O)=O)cc5)n4)cc3)cc2)CC1
"Tyrosine-protein kinase ABL1, non-phosphorylated (ABL1, Homo sapiens, UniProt P00519, F317I)",enzyme activity,inhibitor,,1 µM,inhibition,0%,CO[C@@H]1[C@H](N(C)C(=O)c2ccccc2)C[C@H]2O[C@]1(C)n1c3ccccc3c3c4c(c5c6ccccc6n2c5c31)C(=O)NC4
ABL1 phosphorylated,binding,,,0.1 µM,remaining binding,27%,C1=C/COCc2cc(ccc2OCCN2CCCC2)Nc2nccc(n2)-c2cccc(c2)COC/1
"Tyrosine-protein kinase ABL1, phosphorylated (ABL1, Homo sapiens, UniProt P00519, T315I)",cell-free assay,,competition with immobilised ligand,25 µM,remaining binding,100%,N#Cc1ccc(NC(=O)Nc2ccccc2)cc1
"Tyrosine-protein kinase ABL1 (ABL1, Homo sapiens, UniProt P00519, F317L)",binding,,,1 µM,remaining binding,84%,Cc1ccc(NC(=O)c2ccnc(C(F)(F)F)c2)cc1-c1cc(OCCO)nc(N2CCOCC2)c1
